# Compound activity deposited in PubChem by several laboratories.
# Compounds with a hit are over-represented: about 2.4% of the library has one in this group of screens.
# GSTO1 inh = blocks human GSTO1 in RBBP9 counter-screen. P78417. recombinant GSTO1, activity-based probe fluorescence polarization. inhibition, % at 5.96 µM. 300,000 compounds, 1.1% hits. AID 1974;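 active = inhibition above the campaign mean inhibition plus 3 SD, cut at about 35% in these data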;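 note: 0% = GSTO1-1 with DMSO and 100% = wells lacking GSTO1-1 enzyme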
# PAD4 inh = blocks human protein arginine deiminase 4. Q9UM07. recombinant PAD4, RCA probe fluorescence polarization. inhibition, % at 6.36 µM. 330,000 compounds, 0.41% hits;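 active = percent inhibition above a cutoff equal to the mean of all tested compounds plus 3 SD, cut at about 15% in these data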;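 note: 0% = PAD4 with RCA probe and DMSO and 100% = probe without PAD4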
# Apaf1 inhib = inhibitors of human Apaf-1 apoptosome; 330,000 compounds, 0.71% hits; AID 489030; reconstituted apoptosome caspase-3 activity, DEVD-Rh110 fluorescence; inhibition, % at 20 µM; active = inhibition of at least 40% at 20 µM;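 note: plate controls were DMSO wells for no effect and DEVD-CHO caspase inhibitor wells for full effect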
#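 Material: reconstituted apoptosome with Apaf-1, cytochrome c, caspase-9, procaspase-3, dATP / Buffer or medium: pH 7.5 Hepes buffer with CHAPS, BSA, DTT / Also added: cytochrome c with DEVD-Rh110 / Schedule: compound with Apaf-1, dATP, procaspase-3 30 min, then 50 min reaction, room temperature / Technique: rhodamine 110 fluorescence at Ex 480/Em 540 nm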
# TDP2 absorb = blocks human TDP2 phosphodiesterase activity | inhibition, % at 12.8 µM | recombinant TDP2, T5PNP hydrolysis, p-nitrophenol absorbance 415 nm | O95551 | 370,000 compounds, 0.34% hits;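 active = inhibition above the mean of all tested compounds plus 3 SD, set per campaign, cut at about 25% in these data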;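 note: 0% = DMSO with enzyme and 100% = buffer with substrate but no TDP2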
#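 Assay system: recombinant human TDP2 / Reagent: T5PNP substrate at 5 mM, a TopII-DNA adduct mimic / Measured by: epi absorbance from released p-nitrophenol / Evaluation: % inhibition relative to enzyme-containing and enzyme-free wells / Control set: enzyme-free and DMSO wells / Replicates: each compound tested once, singlicate / Schedule: enzyme reaction with compound for 2 h at 37 °C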
# TCR CD3 inh = blocks the human TCR-CD3 interaction; TAMRA-labeled TCR probe fluorescence, biochemical; inhibition, % at 9.4 µM; 360,000 compounds, 0.37% hits; AID 651800; in the data active = inhibition above about 19%;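 note: recombinant mutant TCR 2C K166C tagged with TAMRA read by polarization; 0% = receptor in buffer alone and 100% = receptor with positive control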
# SIAE inh = human SIAE inhibition, primary screen | Q9HAT2 | SIAE FP-Rh probe binding, fluorescence polarization | inhibition, % at 9.66 µM | 370,000 compounds, 0.69% hits | AID 1053197;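 active = inhibition above a cutoff: mean of compounds within the control limits plus 3 SD of those, cut at about 17% in these data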;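 note: 0% = plate median of compound wells and 100% = probe without SIAE protein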
# Numbers without * were called inactive; · = no result shown.
SMILES,GSTO1 inh,PAD4 inh,Apaf1 inhib,TDP2 absorb,TCR CD3 inh,SIAE inh
CC(C)(C)n1cnc2cc(NCc3ccc(Br)cc3)ccc21,-7,-8,19,8,8,2
CC(C)(C)OC(=O)NCCCC1=CC2=CC(=O)C(C)(OC(=O)c3ccc(Cl)nc3)C(=O)C2=CO1 (stereo not drawn),22,25*,-1,·,·,·
O=C(c1ccc(F)cc1)[C@@H]1[C@@H](C(=O)c2ccccc2)[C@@]2(C(=O)Nc3ccccc32)[C@H]2c3ccccc3C=CN12,7,-12,73*,·,·,·
CCCCCCCCCCCn1nnnc1N,·,·,·,10,1,-1
Cn1nnc(NC(=S)NC(=O)c2ccc3ccccc3c2)n1,·,·,·,8,0,2
O=S(=O)(Nc1cccc2ccccc12)c1cccs1,5,0,-3,-3,2,5
CCOc1cc(N2CCOCC2)c(OCC)cc1NC(=O)CN1C(=O)NC(C)(C2CC2)C1=O (stereo not drawn),20,-4,-7,20,5,4
CCN1C(N(C)CCc2c[nH]c3ccccc23)=N[C@@H](c2cccc(C(F)(F)F)c2)C(C(=O)OC)=C1C,·,0,55*,·,·,·
COC(=O)CCCC1=CC2=C(c3ccccc3)C(=O)C(C)(OC(=O)C3CCCC3)C(=O)C2=CN1C1CCCC1 (stereo not drawn),26,-15,28,20,7,0
CCC(CO)Oc1cc(NCc2ccc(F)cc2)c2ncn(C(C)C)c2c1 (stereo not drawn),·,-8,43*,10,-6,4
O=C(CCO)c1ccc(O)cc1,37*,10,-23,2,27*,5
Cc1ccc(CSc2ncnc3c2cnn3Cc2ccccc2)cc1,-9,5,6,4,6,-5
Cc1cc(C)cc(N(CC(=O)Nc2cc(C)ccc2C)S(=O)(=O)c2c(C)[nH]c(=O)[nH]c2=O)c1,-4,-4,5,-27,-9,-9
CC(NC(=O)CCl)c1ccc(Cl)c(Cl)c1 (stereo not drawn),96*,-3,3,-3,3,0
COc1ccc(NC2=Nc3cccc4cccc2c34)cc1,-2,-3,-8,-12,1,12
COc1ccc2cc1Oc1ccc(cc1)CC1c3c(cc(OC)c4c3Oc3cc5c(cc3O4)CCNC5C2)CCN1C (stereo not drawn),-11,-1,41*,·,·,·
O=C(COC(=O)/C=C/c1ccc(Cl)cc1Cl)Nc1cccc(S(=O)(=O)NC2=NCCC2)c1,·,·,·,10,-1,-2
Cc1ccc(NC(=O)CN(C)C(=O)COC(=O)c2ccc(NC(=O)CC#N)cc2)cc1,·,-3,6,-4,8,-39
O=C1Cc2ccccc2C(=O)N1OCc1ccc(Cl)cc1Cl,11,-20,68*,7,-3,12
Cc1ccc(C2(O)CN(c3ccccc3C)C3=[N+]2CCS3)cc1 (stereo not drawn),4,4,14,1,-3,-3
CSC(=Nc1ccccc1)C1=C(O)COC1=O,3,-4,-18,4,8,4
NS(=O)(=O)c1ccc(-c2ccc(C=NC3CCS(=O)(=O)C3)o2)cc1 (stereo not drawn),-2,-1,-10,1,0,4
CCCCC(=O)NC(c1ccc(Cl)cc1Cl)c1ccc2cccnc2c1O (stereo not drawn),·,·,1,-11,-1,4
CC(NC(=O)CCNC(=O)c1ccco1)c1ccc(F)cc1 (stereo not drawn),1,-6,-4,-8,0,-10
O=C1C=C(Nc2ccc(O)cc2)C(=O)c2ccccc21,39*,-15,15,6,3,7
SMILES,GSTO1 inh,PAD4 inh,Apaf1 inhib,TDP2 absorb,TCR CD3 inh,SIAE inh
COc1cccc(CN(C)CC(=O)NCc2ccc(F)cc2)c1OC,7,6,17,2,-4,12
O=C(/C=C/c1ccco1)N(c1ccccn1)c1ccccn1,42*,5,1,14,11,10
O=C(Nc1ccccc1F)c1ccc(CN2CCN(c3ccccc3)CC2)cc1,16,-2,12,-20,6,-1
CCCCn1c(NC(=O)c2ccco2)c(S(=O)(=O)c2ccc(C)cc2)c2nc3ccccc3nc21,·,·,·,21,-3,-9
ClCC1=Nc2cccc3cccc(c23)N1,55*,2,-25,·,·,·
COc1ccc(C)cc1NC(=O)C(OC(=O)CNC(=O)c1cc(C)cc(C)c1)c1ccccc1 (stereo not drawn),-1,1,13,-11,7,-1
CCN(CC)CCNC(=O)c1ccc2c(c1NCCO)C(=O)c1ccccc1C2=O,25,-11,54*,16,-9,8
COc1ccc(/C=C2\C(=O)NC(=O)c3ccccc32)cc1OC,·,·,·,63*,-6,1
CC(C)c1onc(C(=O)NCCc2ccccc2)c1[N+](=O)[O-],37*,-1,-4,0,-2,5
O=C(CSc1nnc(COc2ccccc2)n1-c1ccccc1)Nc1ccc2c(c1)OCCO2,·,·,·,2,·,2
COc1cc(N)c2ncccc2c1Cl,·,·,·,47*,10,15
Cc1cccc(Cc2c(C)nc3c(C(=O)N4CCN(Cc5ccc6c(c5)OCO6)CC4)cnn3c2C)c1,35*,0,16,-10,4,-2
COc1ccc(N(CC(=O)Nc2ccc(S(=O)(=O)N3CCOCC3)cc2)S(C)(=O)=O)cc1OC,·,·,·,1,0,-11
CCC(CC)C(=O)Nc1cccc(C(=O)Nc2ccc(S(=O)(=O)Nc3ccc(C)cc3)cc2)c1,-99,-12,18,-9,24*,-166
COc1ccc(NC(=O)CSc2cc(C)nc3c(-c4ccccc4)cnn23)cc1,-12,2,-7,15,-2,-1
CC(C)[C@H](NC(=O)c1ccccc1)C(=O)OCC(=O)c1ccc(S(=O)(=O)N2CCCCC2)cc1,37*,-1,5,1,-5,0
Nc1c(S(=O)(=O)c2cccs2)c2nc3ccccc3nc2n1CCc1ccccc1,1,0,71*,0,2,-8
CC(CCc1ccccc1)NC(=O)CN1CCSc2ccccc21 (stereo not drawn),36*,-7,20,-3,5,-1
C[C@H]1CCCCO[C@H](CN(C)C(=O)Nc2ccc(F)cc2)[C@@H](C)CN([C@@H](C)CO)C(=O)c2cc(NC(=O)Nc3ccc4c(c3)OCO4)ccc2O1,·,·,·,-8,0,11
Oc1ccc(C=Nc2ccc3ncccc3c2)c(O)c1,-10,-40,95*,·,·,·
O=C(COc1ccc(Cl)cc1)NC1=NN(c2ccccc2)C(=O)C1,40*,-9,13,7,1,6
CCOC(=O)N1CCC2(CC1)C(C#N)=C(N)Oc1n[nH]c(CSc3ccc(C)cc3)c12,36*,-3,13,4,2,0
Oc1ccc(/C=N/Nc2nc(N3CCCC3)nc(N3CCCC3)n2)cc1O,56*,2,6,2,5,7
